Compound activity deposited in PubChem by several laboratories.
Beta cell apopt: inhibitors of cytokine-induced beta cell apoptosis, primary screen, luminescence; INS-1E cytokine-induced death, ATP luminescence, 48 h; percent of positive-control rescue, neutral wells zero; protection from apoptosis, % (no concentration beside the values); actives 0.8% (n = 300,000); AID 435005, 2010;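 active means Every replicate reaches about 75%, or at least half do and their mean reaches it too, limit read from the data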;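 further: 0% = cytokine-treated negative control wells and 100% = positive control rescue; higher means more ATP so stronger rescue from cytokine killing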
ANO1 block: TMEM16A chloride channel inhibitors, primary screen, cell-based, HTS | normalized B-score (activity score, 25-100; higher = stronger inhibition) at 10 µM | HEK293 TMEM16A/YFP iodide influx fluorescence, ionomycin | actives 1.2% (n = 310,000);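 active means ratio plate-corrected score three or more library SD toward inhibition, starting fluorescence score within five deviations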;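 further: score derived from kinetic fluorescence span divided by baseline fluorescence per well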
MC4R antag cAMP: MC4R antagonists of cAMP signaling, primary screen, cell-based, TR-FRET, antagonist arm of biased-ligand search. Melanocortin receptor 4 (Homo sapiens), P32245. MC4R-expressing cells, MTII-stimulated cAMP, LANCE TR-FRET. inhibition, % at 6.5 µM. actives 0.48% (n = 360,000);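 active means inhibition above its plate's cutoff, the mean of tested wells on that plate plus 3 SD, cut at about 29% in these data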;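 further: 0% = Melanotan II alone and 100% = Melanotan II plus saturating MCL0020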
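Assay system: U2OS-MC4R stable cell line; Also added: Melanotan II; Technique: Eu-cAMP/anti-cAMP TR-FRET, emission 671 nm; Times: 30-min compound, 1-h challenge, 1-h detection, room temperature.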
CSC inhib: cancer stem cell viability inhibitors, primary screen, luminescence. cancer stem cell-like cells viability. inhibition, % at 7.5 µM. actives 1.1% (n = 300,000); in the data active means inhibition above about 75%; tested in HMLE shEcad cells
ANO1 activ: TMEM16A chloride channel activators or potentiators, primary screen, cell-based, HTS; Anoctamin-1 (Mus musculus), Q8BHY3; HEK293 TMEM16A/YFP-H148Q/I152L, iodide quench fluorescence; stronger effect = lower value; B-score at 10 µM; actives 0.3% (n = 340,000);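 active means fluorescence-ratio B-score plate-corrected deviation score at least 3 library SD below zero, with starting fluorescence score within 5 deviations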;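 further: channel opened by trigger with iodide after compound preincubation; score built on the fluorescence ratio of max minus min over baseline; more negative score means more quench and so TMEM16A activation or potentiation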
MC4R ag barr: MC4R agonists recruiting beta-arrestin, primary screen, cell-based, luminescence, agonist arm of biased-ligand search; AID 540308, 2011; activation, % at 8.9 µM; actives 0.98% (n = 360,000); U2OS MC4R beta-arrestin complementation; percent of melanotan II response, DMSO zero;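 active means activation above a per-plate cutoff, the mean activation of sample wells on that plate plus 3 SD, cut at about 8% in these data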
TMEM16A reconf: TMEM16A chloride channel inhibitors, confirmation, cell-based, re-confirmation. shares compounds with ANO1 block. HEK293 TMEM16A/YFP-H148Q, iodide quench fluorescence; ionomycin added to raise cell calcium. inhibition, % at 10 µM. actives 39% (n = 2,300);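 active means mean duplicate percent inhibition, scaled so buffer wells are 0 and the reference blocker 100, over three buffer SD above buffer mean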
HEK293 Ca mobil: calcium mobilization in TMEM16A/YFP HEK293 cells, confirmation, counter-screen for TMEM16A inhibitor project; calcium response (% of ionomycin), % at 10 µM; shares compounds with ANO1 block; actives 2% (n = 2,300); Fluo4 calcium mobilization; AID 652231, 2013;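 active means duplicate-averaged calcium signal over 20% of the ionomycin maximum, relative to buffer baseline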;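 further: each well's signal is peak minus trough fluorescence divided by its pre-addition baseline; 0% = buffer wells and 100% = ionomycin wells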
Parental YFP cnt: iodide YFP quench changes in parental YFP-HEK293, counter-screen for TMEM16A inhibitor project, cell-based; shares compounds with ANO1 block; ionomycin; YFP ratio F(max-min)/F0 at 10 µM; 2,300 tested, under 10 active; AID 652233, 2013;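 active means yellow fluorescent protein signal ratio exceeding the buffer control mean by over 5 SD of those controls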;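 further: ratio is mean of duplicate wells from kinetic YFP trace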
ClC-1 rat inh: ClC-1 chloride channel inhibition, selectivity assay for TMEM16A inhibitor project, cell-based, voltage-dependent ClC-1; shares compounds with ANO1 block; CHO ClC-1-YFP, iodide influx fluorescence quench; iodide control reads 0, buffer control 100; ratio percent, % at 10 µM; 2,300 tested, under 10 active;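 active means duplicate-mean ratio percent above the mean of iodide-only control wells, which defines zero, plus 5 of their SD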;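 further: higher percent means stronger block of ClC-1 iodide influx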
* hit, by the source's call; i = inactive; nt = no result shown. Only some compounds are listed: those with a hit (about 3.8% of all), similar ones and a draw of the others.

SMILES | Beta cell apopt | ANO1 block | MC4R antag cAMP | CSC inhib | ANO1 activ | MC4R ag barr | TMEM16A reconf | HEK293 Ca mobil | Parental YFP cnt | ClC-1 rat inh
Cc1ccc(O)c(N/C=C/C(=O)c2ccc(F)cc2)c1 | 4 | i | 6 | 54 | i | 5 | nt | nt | nt | nt
O=C(CSc1nc2ccccc2c(=O)[nH]1)N1CCOCC1 | 2 | i | -4 | 4 | i | -1 | i | i | -1.3 | -6
CC1CC(C)CN(CCCNC(=O)c2ccc3nc(N4CCCCC4)sc3c2)C1 (centres undefined) | -6 | 100* | 11 | 1 | i | 1 | i | i | -1.1 | -20
Cc1ccc(NC(=O)COc2ccc3c(c2)OCO3)c(Cl)c1 | nt | nt | -2 | nt | i | 5 | nt | nt | nt | nt
O=C(NNC(=O)c1ccccc1OCc1ccccc1)c1ccccc1F | 5 | i | -4 | 1 | i | -1 | nt | nt | nt | nt
O=C(NCCc1ccc(Cl)cc1)C1CCN(c2cnccn2)CC1 | nt | 100* | -2 | -19 | i | 0 | i | i | -0.99 | -15
CCOc1ccc(C(C)NC(=S)NC2CCCCC2)cc1OCC (centres undefined) | -6 | i | 3 | -1 | i | 0 | nt | nt | nt | nt
O=C(Nc1cccc(OC(F)(F)F)c1)C1Cc2c(-c3cccc(F)c3)ccnc2O1 (centres undefined) | nt | nt | -4 | nt | nt | 2 | nt | nt | nt | nt
CCCCC(=O)NC(c1ccccc1Cl)c1c(O)ccc2ccccc12 (centres undefined) | 1 | i | 7 | -12 | i | 1 | nt | nt | nt | nt
Oc1ccccc1CNc1cnc2ccccc2c1 | 31 | 100* | 1 | 14 | i | -2 | i | i | -0.96 | -26
COc1ccccc1C(CC(=O)c1ccccc1)CC(=O)c1ccccc1 | 6 | 100* | 15 | 9 | i | -2 | i | i | -0.96 | -14
O=C(CN1C(=O)c2ccccc2S1(=O)=O)Nc1cccc(S(=O)(=O)N2CCCCC2)c1 | 5 | nt | 0 | 24 | i | 1 | nt | nt | nt | nt
O=C(CSc1nccn1Cc1ccccc1)Nc1nccs1 | 1 | 25* | 0 | nt | i | -3 | i | i | -1 | -12
CCOC(=O)/C=c1/s/c(=C/c2ccccc2OC)c(=O)n1CC(=O)N1CCOCC1 | nt | nt | 3 | nt | i | -1 | nt | nt | nt | nt
CN(C(=O)OC(C)(C)C)c1ccc(-c2nc3ccccc3s2)cc1 | 2 | 25* | 0 | 30 | i | 0 | 24%* | i | -1.4 | -8
NC(=O)N/N=C/c1cn(-c2ccccc2)nc1-c1cccs1 | 19 | i | 6 | 28 | i | -1 | nt | nt | nt | nt
O=C(Nc1nnc(C(F)(F)F)s1)c1ccc(Br)s1 | 68 | 100* | 3 | 70 | i | 0 | 26%* | i | -0.93 | -16
COc1ccc(S(=O)(=O)c2c(O)cc(C)c(NS(=O)(=O)c3ccccc3)c2C)cc1 | 0 | i | 7 | 19 | i | 0 | nt | nt | nt | nt
CCOC(=O)c1ccccc1N/C=C/C(=O)c1ccccc1 | 7 | 100* | -2 | -13 | i | -1 | i | i | -1.1 | -11
Cc1coc2cc3oc(=O)c(CCC(=O)NCCN4CCOCC4)c(C)c3cc12 | -3 | i | 4 | -9 | i | 0 | nt | nt | nt | nt
O=C(OC1CCOC1=O)c1cc(S(=O)(=O)N2CCOCC2)c(Cl)cc1Cl (centres undefined) | -17 | nt | 24 | nt | i | -1 | nt | nt | nt | nt
COC(=O)C1(C)NC(c2cccc(C)c2)C2C(=O)N(c3ccccc3)C(=O)C21 (centres undefined) | nt | nt | 1 | nt | nt | -1 | nt | nt | nt | nt
COc1ccccc1-c1ccc(SCc2ccccc2)nn1 | 7 | i | 2 | 0 | i | -3 | nt | nt | nt | nt
O=C(Nc1ccc(S(=O)(=O)Nc2ncccn2)cc1)c1cccc([N+](=O)[O-])c1 | nt | nt | 6 | nt | nt | -1 | nt | nt | nt | nt
CCOC(=O)C(=O)Nc1ccc(S(=O)(=O)Nc2ncccn2)cc1 | -4 | 25* | 4 | -3 | i | -2 | i | i | -1.1 | 2
SMILES | Beta cell apopt | ANO1 block | MC4R antag cAMP | CSC inhib | ANO1 activ | MC4R ag barr | TMEM16A reconf | HEK293 Ca mobil | Parental YFP cnt | ClC-1 rat inh
Cn1c(=O)n(CC(=O)N2CCN(c3nnc(-c4ccccc4)c4ccccc34)CC2)c2ccccc21 | 17 | 25* | 8 | 1 | i | -2 | i | i | -1 | -8
CN(Cc1ccccc1)C(=O)COC(=O)c1cc(NS(=O)(=O)c2cccs2)ccc1O | 2 | 25* | 8 | 6 | i | -1 | i | i | -1.1 | -20
COc1ccc(C)cc1N(CC(=O)O)S(=O)(=O)c1ccc(C)cc1 | -2 | i | 3 | nt | i | 0 | i | i | -0.63 | -6
FC(F)(F)c1ccc(N2CCN(c3cc(-c4ccccc4)nc4ncnn34)CC2)nc1 | nt | 100* | 18 | nt | i | 2 | 36%* | i | -0.79 | -20
O=C(CN1CCN(S(=O)(=O)c2ccc(Cl)cc2)CC1)N1CCCC1 | nt | nt | 10 | nt | i | -2 | nt | nt | nt | nt
Cc1cccc(CN2C(=O)CSc3ccc(C(=O)NC4CC4)cc32)c1 | 4 | i | 6 | -5 | i | -2 | nt | nt | nt | nt
Cc1nc(=O)c(-c2ccccc2)c(C)n1-c1ccc(O)cc1 | -9 | i | -1 | nt | i | -2 | nt | nt | nt | nt
O=C(CSC1CC(=O)N(CC(c2ccccc2)c2ccccc2)C1=O)Nc1ccc(Cl)cc1 (centres undefined) | -13 | 25* | 15 | 26 | i | 1 | i | i | -1.1 | -2
COc1cccc(N=Nc2c(=O)[nH]n3c(=O)c4c([nH]c23)CCC4)c1 | -6 | i | -7 | -8 | i | 0 | nt | nt | nt | nt
